# Test results as given in ChEMBL document CHEMBL5724801, “EUbOPEN Chemogenomics Library - Multiplex” (2024).
# “And” between values parts separate entries of the source, which are not always exact repeats. Equal entries are not always repeated.
# Tests used:
# Fibroblast = experiment: Multiplex assay against human fibroblast; format: toxicity, cell-based
# Method in brief: (§1)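 Live cells were stained at seeding with Hoechst33342, BioTracker Green Microtubule Cytoskeleton Dye, MitoTracker Red and Annexin V Alexa Fluor 680. Following compound addition, they were imaged on a CQ1 microscope at 37°C and 5% CO2 and gated by CellPathfinder machine learning into Hoechst high-intensity objects or normal cells, with normal cells split into healthy, pyknosed or fragmented nuclei and pyknosed cells into mitotic or apoptotic. Tubulin, mitochondrial-mass and membrane-permeability phenotypes are per cents of healthy-nucleus cells.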
# HEK-293T = experiment: Multiplex assay against HEK293T; format: toxicity, cell-based; details: human; method in brief: as §1
# [1] = 12 h, 1 µM, compound concentration 1 uM
# [2] = 12 h, 10 µM, compound concentration 10 uM
# [3] = 24 h, 1 µM, compound concentration 1 uM
# [4] = 24 h, 10 µM, compound concentration 10 uM
# [5] = 48 h, 1 µM, compound concentration 1 uM
# [6] = 48 h, 10 µM, compound concentration 10 uM
compound,measurement,setting,value
CN(C)Cc1cccc(NC(=C2C(=O)Nc3cc(C(N)=O)ccc32)c2ccccc2)c1,Population Apoptotic (%),Fibroblast; [1],0% and 16.22%
same,Population Fragmented Nuclei (%),Fibroblast; [1],12% and 11.4%
same,Population Healthy Nuclei (%),Fibroblast; [1],66.67% and 69.43%
same,Population Hoechst High Intensity Objects (%),Fibroblast; [1],0%
same,Population Membrane Permeable-Phenotype (%),Fibroblast; [1],4% and 2.99%
same,Population Mitochondria Different-Phenotype (%),Fibroblast; [1],10% and 8.21%
same,Population Mitotic Cells (%),Fibroblast; [1],100% and 83.78%
same,Population Normal (%),Fibroblast; [1],100%
same,Population Pyknosed Nuclei (%),Fibroblast; [1],21.33% and 19.17%
same,Population Tubulin-Different-Phenotype (%),Fibroblast; [1],20% and 13.43%
same,Total Cell Count,Fibroblast; [1],150 and 193
same,Population Apoptotic (%),Fibroblast; [2],29.55% and 27.03%
same,Population Healthy Nuclei (%),Fibroblast; [2],68.3% and 82.06%
same,Population Hoechst High Intensity Objects (%),Fibroblast; [2],0%
same,Population Membrane Permeable-Phenotype (%),Fibroblast; [2],9.39% and 4.65%
same,Population Mitochondria Different-Phenotype (%),Fibroblast; [2],16.57% and 13.49%
same,Population Mitotic Cells (%),Fibroblast; [2],70.45% and 72.97%
same,Population Normal (%),Fibroblast; [2],100%
same,Population Pyknosed Nuclei (%),Fibroblast; [2],16.6% and 14.12%
same,Population Tubulin-Different-Phenotype (%),Fibroblast; [2],48.62% and 53.95%
same,Total Cell Count,Fibroblast; [2],265 and 262
same,Population Apoptotic (%),Fibroblast; [3],23.81% and 25%
same,Population Fragmented Nuclei (%),Fibroblast; [3],7.65% and 8.11%
same,Population Healthy Nuclei (%),Fibroblast; [3],80% and 81.08%
same,Population Hoechst High Intensity Objects (%),Fibroblast; [3],0%
same,Population Membrane Permeable-Phenotype (%),Fibroblast; [3],4.41% and 2%
same,Population Mitochondria Different-Phenotype (%),Fibroblast; [3],5.15% and 6.67%
same,Population Mitotic Cells (%),Fibroblast; [3],76.19% and 75%
same,Population Normal (%),Fibroblast; [3],100%
same,Population Pyknosed Nuclei (%),Fibroblast; [3],12.35% and 10.81%
same,Population Tubulin-Different-Phenotype (%),Fibroblast; [3],8.82% and 14.67%
same,Total Cell Count,Fibroblast; [3],170 and 185
same,Population Apoptotic (%),Fibroblast; [4],16.28% and 31.25%
same,Population Fragmented Nuclei (%),Fibroblast; [4],12.59% and 7.12%
same,Population Healthy Nuclei (%),Fibroblast; [4],71.94% and 80.9%
same,Population Hoechst High Intensity Objects (%),Fibroblast; [4],0%
same,Population Membrane Permeable-Phenotype (%),Fibroblast; [4],5.5% and 3.24%
same,Population Mitochondria Different-Phenotype (%),Fibroblast; [4],9% and 14.35%
same,Population Mitotic Cells (%),Fibroblast; [4],83.72% and 68.75%
same,Population Normal (%),Fibroblast; [4],100%
same,Population Pyknosed Nuclei (%),Fibroblast; [4],15.47% and 11.99%
same,Population Tubulin-Different-Phenotype (%),Fibroblast; [4],48.5% and 61.11%
same,Total Cell Count,Fibroblast; [4],278 and 267
same,Population Apoptotic (%),Fibroblast; [5],40% and 44.44%
same,Population Fragmented Nuclei (%),Fibroblast; [5],11.24% and 9.23%
same,Population Healthy Nuclei (%),Fibroblast; [5],83.15% and 76.92%
same,Population Hoechst High Intensity Objects (%),Fibroblast; [5],0%
same,Population Membrane Permeable-Phenotype (%),Fibroblast; [5],1.35% and 5.33%
same,Population Mitotic Cells (%),Fibroblast; [5],60% and 55.56%
same,Population Normal (%),Fibroblast; [5],100%
same,Population Pyknosed Nuclei (%),Fibroblast; [5],5.62% and 13.85%
same,Population Tubulin-Different-Phenotype (%),Fibroblast; [5],8.11% and 15.33%
same,Total Cell Count,Fibroblast; [5],178 and 195
same,Population Apoptotic (%),Fibroblast; [6],47.37% and 60%
same,Population Healthy Nuclei (%),Fibroblast; [6],76.72% and 86.82%
same,Population Hoechst High Intensity Objects (%),Fibroblast; [6],0%
same,Population Membrane Permeable-Phenotype (%),Fibroblast; [6],5.06% and 5.36%
same,Population Mitochondria Different-Phenotype (%),Fibroblast; [6],6.23% and 7.14%
same,Population Mitotic Cells (%),Fibroblast; [6],52.63% and 40%
same,Population Normal (%),Fibroblast; [6],100%
same,Population Pyknosed Nuclei (%),Fibroblast; [6],5.67% and 7.75%
same,Population Tubulin-Different-Phenotype (%),Fibroblast; [6],40.86% and 67.41%
same,Total Cell Count,Fibroblast; [6],335 and 258
same,Population Apoptotic (%),HEK-293T; [1],11.04% and 8.47%
same,Population Fragmented Nuclei (%),HEK-293T; [1],2.49% and 2.04%
same,Population Hoechst High Intensity Objects (%),HEK-293T; [1],0.28% and 0%
same,Population Membrane Permeable-Phenotype (%),HEK-293T; [1],0.51% and 7.69%
same,Population Mitochondria Different-Phenotype (%),HEK-293T; [1],22.73% and 15.38%
same,Population Mitotic Cells (%),HEK-293T; [1],88.96% and 91.53%
same,Population Normal (%),HEK-293T; [1],99.72% and 100%
same,Population Pyknosed Nuclei (%),HEK-293T; [1],42.66% and 80.27%
same,Total Cell Count,HEK-293T; [1],362 and 147
same,Population Apoptotic (%),HEK-293T; [2],15.53% and 28.8%
same,Population Fragmented Nuclei (%),HEK-293T; [2],3.04% and 4.44%
same,Population Healthy Nuclei (%),HEK-293T; [2],56.2% and 26.11%
same,Population Hoechst High Intensity Objects (%),HEK-293T; [2],0.25% and 0%
same,Population Membrane Permeable-Phenotype (%),HEK-293T; [2],0.45% and 2.13%
same,Population Mitochondria Different-Phenotype (%),HEK-293T; [2],20.72% and 17.02%
same,Population Mitotic Cells (%),HEK-293T; [2],84.47% and 71.2%
same,Population Normal (%),HEK-293T; [2],99.75% and 100%
same,Population Pyknosed Nuclei (%),HEK-293T; [2],40.76% and 69.44%
same,Population Tubulin-Different-Phenotype (%),HEK-293T; [2],14.86% and 40.43%
same,Total Cell Count,HEK-293T; [2],396 and 180
same,Population Apoptotic (%),HEK-293T; [3],13.33% and 15.56%
same,Population Fragmented Nuclei (%),HEK-293T; [3],0.9% and 4.61%
same,Population Healthy Nuclei (%),HEK-293T; [3],77.6% and 36.18%
same,Population Hoechst High Intensity Objects (%),HEK-293T; [3],0.18% and 0.65%
same,Population Membrane Permeable-Phenotype (%),HEK-293T; [3],1.39% and 1.82%
same,Population Mitochondria Different-Phenotype (%),HEK-293T; [3],9.47% and 14.55%
same,Population Mitotic Cells (%),HEK-293T; [3],86.67% and 84.44%
same,Population Normal (%),HEK-293T; [3],99.82% and 99.35%
